# Bioassay records (PubChem)
# Rows were chosen to be rich in hits. Some 2.2% of all compounds tested hit in one or more screens of this group.
# APP transl inh – inhibitors of APP translation via 5'UTR reporter, primary screen, APP 5'UTR luciferase, SH-SY5Y cells. SH-SY5Y APP 5'UTR-luciferase reporter, luminescence. inhibition, % at 2 µM. 190,000 tested, 0.82% active. AID 1285, 2008;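 active = inhibition above a set limit, derived from the sample mean plus 3 SD, cut at about 45% in these data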
# MT stabilize HCS – microtubule stabilizers in HeLa cells, primary screen, imaging, high-content imaging; HeLa tubulin immunostaining HCS, 24 h; share of cells brighter than vehicle mean+2SD; % tubulin-high responders, % at 10 µM; 200,000 tested, 0.83% active; AID 2205, 2009;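 active = plate Z-score above 3 for both tubulin-high and condensed-nucleus cell shares, with cell loss under 80%, at 10 µM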;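 note: anti alpha tubulin signal scored within the nucleus-defined area of each cell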
# Ba/F3 V617F tox – reduced viability of JAK2V617F-dependent Ba/F3 cells, primary screen, JAK2V617F inhibitor project, cell-based, Ba/F3 EpoR-JAK2V617F, luminescence; ATP luminescence; inhibition, % at 5.6 µM; 220,000 tested, 1.1% active;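 active = inhibition above the campaign mean plus 3 SD over all tested compounds, cut at about 24% in these data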;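 note: cytokine-independent growth of Ba/F3 cells driven by EpoR plus mutant JAK2; 0% = DMSO-treated cells and 100% = JAK inhibitor I control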
# BaF3 parental – parental Ba/F3 cell viability inhibition, counter-screen for JAK2V617F inhibitor project, murine pro-B, CellTiter-Glo luminescence; CellTiter-Glo ATP luminescence; inhibition, % at 5.6 µM; 220,000 tested, 1.1% active; AID 1486, 2009;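 active = inhibition above a per-campaign cutoff, the mean inhibition of all tested compounds plus 3 SD, cut at about 27% in these data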;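 note: 0% = DMSO wells and 100% = JAK Inhibitor I control wells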
# IEC-6 tox – cytotoxicity in IEC-6 intestinal epithelial cells, primary screen, cytotoxicity control for KLF5 inhibitor project, cell-based, luminescence; IEC-6 cytotoxicity, luminescence viability; inhibition, % at 5 µM; 290,000 tested, 0.78% active; in the data active = inhibition above about 22%;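 note: 0% = plate median of test compound wells and 100% = cytotoxic reference compound wells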
# bCat nuc transl – modulators of beta-catenin nuclear translocation, primary screen, imaging, HeLa cells, immunofluorescence, high-content; nuclear translocation activity, % at 5 µM; 190,000 tested, 0.3% active;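 active = nuclear translocation activity above 50% at 5 µM, with a well cell count of 50 or more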;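 note: per-cell ratio of nuclear to cytoplasmic median beta-catenin stain intensity; plate controls were DMSO negative control for no effect and GSK-3 inhibitor IX positive control for full effect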
#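 test system = HeLa cells, endogenous beta-catenin | dosing = single 5 µM dose plus 0.02–20 µM confirmation series | times = compound treatment 24 h, 37°C, 5% CO2 | technique = beta-catenin immunofluorescence imaging with DAPI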
# * marks the source's active call; other numbers are inactive results; x = no result shown; ! = not confirmed by another sample.
SMILES,APP transl inh,MT stabilize HCS,Ba/F3 V617F tox,BaF3 parental,IEC-6 tox,bCat nuc transl
Cc1ccc(N2CC(O)=C(c3nc4ccccc4c(=O)[nH]3)C2=N)cc1C,-8,3,-3,7,-4,0
O=C(CNC(=O)c1ccc2c(c1)OCO2)N/N=C(Br)/C=C/c1ccccc1,7,19*,-4,-2,-2,-1
Cc1cccnc1Nc1nc(-c2ccccc2)cs1,x,x,x,x,18,x
Cc1ccc(S(=O)(=O)c2nnn3c2nc(NC2CCN(Cc4ccccc4)CC2)c2ccccc23)cc1C,x,x,x,x,2,x
CC(C)N(Cc1ccccc1)C(=O)CN1C(=O)NC(Cc2ccccc2)(c2ccccc2)C1=O (centres undefined),x,x,x,x,-7,x
Cc1cccc(OCC(O)CN2CC3(C)CC2CC(C)(C)C3)c1 (centres undefined),49*,4,-2,4,-4,5
COc1ccc(NC(=O)c2ccc(C)cc2)c(OC)c1,-33,5,-2,1,-5,x
O=C(COc1ccc(Br)cc1)OCCN1CCCCC1,x,x,x,x,-7,x
Cc1ccc2nc(N=C(N)N)nc(C)c2c1,-14,3,50*,42*,4,2
CCOC(=O)C1(CCOC)CCN(C(=O)c2ccccc2-c2cccc(C)c2)CC1,-5,2,4,82*,4,2
CCOC(=O)c1ccc(N2C(=O)c3n[nH]c(C)c3C2c2ccc(OC)c(OC)c2)cc1 (centres undefined),-4,38*,-1,5,-1,2
Cn1cc(CNCc2ccc(OC(F)(F)F)cc2)c(-c2ccc3c(c2)OCCO3)n1,-10,3,47*,40*,14,2
COc1ccc(CCNc2nc(-c3ccncc3)cs2)cc1OC,x,x,1,0,4,2
O=C(Nc1ccc(Cl)cn1)c1ccccc1[N+](=O)[O-],-18,23*,2,5,7,1
CCC(C)NC(=S)Nc1ccccc1 (centres undefined),x,x,2,-2,0,0
Cn1c(SCC(=O)N(C2CCCCC2)C2CCCCC2)nnc1-c1cccs1,-22,28*,5,3,1,x
CCN(CC)c1ccc(/C=C(/C#N)c2nc3ccccc3[nH]2)c(OC(C)C)c1,-56,60*,-2,4,-5,x
CCOc1cccc(C2NC(=S)NC(C)=C2C(=O)Nc2ccccc2)c1 (centres undefined),-3,14*,0,7,-10,1
COc1ccc(N/C=C/C(=O)c2ccc(OC)c(OC)c2)cc1,x,x,0,-5,6,0
COc1ccc(-c2cn3cccnc3n2)cc1Br,4,2,-1,8,0,1
O=C(CSc1ccccc1)N(c1ccc(Br)cc1)c1nccs1,-3,2,-2,1,-3,7
Cc1ccc(S(=O)(=O)Nc2ccc(Br)cc2C(NCC(=O)O)c2ccccc2)cc1 (centres undefined),-11,3,0,-1,4,1
Cc1ccc(S(=O)(=O)N(CC(=O)N=Nc2c(O)[nH]c3ccccc23)c2ccc(C)c(C)c2)cc1,-5,20*,-3,2,4,18
CCOc1ccc(-n2c(-c3ccc(Cl)cc3)c[n+]3c2SCC3)cc1,-6,4,70*,74*,2,2
CCCC1CCc2c(sc(NC(=O)OCC)c2C#N)C1 (centres undefined),16,52*,-5,1,2,0
SMILES,APP transl inh,MT stabilize HCS,Ba/F3 V617F tox,BaF3 parental,IEC-6 tox,bCat nuc transl
N=c1ccn(Cc2ccc(F)cc2)cc1,x,x,70*,61*,-4,0
O=[N+]([O-])c1ccccc1S(=O)(=O)N(CC1CO1)c1ccccc1 (centres undefined),x,x,x,x,5,x
O=C1N(Cc2cccnc2)C[C@@H]2C[C@@H](c3cccc(Oc4ccccc4)c3)N3CCC[C@@]123,x,x,-5,-4,-6,0
CCOc1ccc(S(=O)(=O)N(C(=O)c2ccco2)c2cc3sc(=O)oc3c3ccccc23)cc1,-12,19*,-2,5,1,0
Cn1c2c(c(=O)[nH]c1=O)C(c1cccc(O)c1)C1=C(N2)c2ccccc2C1=O (centres undefined),28,20*,35*,16,2,3
Cc1ccc(C(=O)/C=C/C(=O)c2ccc(C)cc2)cc1,66*,4,-6,2,-6,-2
COc1ccc(Nc2ncnc3c2cnn3-c2ccccc2)cc1OC,-10,4,0,2,-1,0
COc1ccc2nc(SCC(=O)N3CCN(c4ccccc4F)CC3)c(C#N)cc2c1,12,2,-2,1,0,x
CCCCCCCC#Cc1ccccc1/C=N/S(=O)c1ccc(C)cc1 (centres undefined),19,5,8,38*,-2,x
O=[N+]([O-])c1ccc(C[n+]2cccc3ccccc32)cc1,-20,4,0,-1,4,1
Cc1ccc(S(=O)(=O)Nc2ccc3c(c2)OCCO3)cc1,-6,7,0,4,-4,-1
CC(C)(C)NC(=O)C(=O)NNC(=O)c1cccc(F)c1,-17,1,7,11,6,-3
O=C(O)C(=O)/C(=C\c1cccc2ccccc12)c1ccc2ccccc2n1,0,41*,0,6,-3,x
O=C(c1nnsc1S(=O)c1ccc(Cl)cc1)N1CCOCC1 (centres undefined),48*,6,90*,40*,14,-3
CC1CCCN(C(=O)c2ccc3c(c2)OCO3)C1 (centres undefined),x,x,x,x,1,x
Cc1oc(S(=O)(=O)N2CCCCC2)cc1NC(=O)Nc1ccc(Cl)cc1,x,x,-4,1,1,0
C/C=C/C=N/Nc1nc(-c2ccc([N+](=O)[O-])cc2)cs1,18,3,-7,-2,8,4
O=C(c1ccccc1)c1cc(Cl)ccc1N1C(=O)C=CC1=O,80*,4,6,11,-2,-3
Cc1ccc(C)c(C(=O)Nc2cc(C)nn2-c2nc(C)cc(C)n2)c1,10,13*,-2,3,-3,-1
COc1cc(C)c(Cl)c(C)c1S(=O)(=O)NCc1cccnc1,46*,3,-1,4,-9,x
CC1=C(C(=O)Nc2ccc(F)cc2)C(c2ccc(C)o2)C2=C(CC(C)(C)CC2=O)N1 (centres undefined),-9,6,5,8,-2,-1
COc1cccc(CN2CCN(S(=O)(=O)c3ccc(Br)cc3)CC2)c1,1,3,-1,1,8,1
C[n+]1c2n(c3ccccc31)N=C(c1ccc(-c3ccccc3)cc1)CS2,0,5,99*,71*,16,-2
Cc1cc(NC(=O)COC(=O)c2ccccc2[N+](=O)[O-])no1,-24,3,-2,2,4,-1
